Measured values of several laboratories.
Each line is one published result; the experiments were not run side by side.
Target: Cholinesterase (BCHE, Homo sapiens, UniProt P06276)
Observed: enzyme activity
Mode: inhibitor

With `C=CCn1c2cc(OC(=O)CCCCN3CCN(Cc4ccc(Cl)cc4)CC3)ccc2c2ccnc(C)c21` the IC50 was 0.674 µM (Ellman).
`CS(=O)(=O)n1cc(Br)c(=O)[nH]c1=O` has an IC50 of 0.195 µM (Ellman).
The IC50 of `Cc1ccccc1OP(=O)(Oc1ccccc1C)Oc1ccccc1C` is reported as about 0.33 µM.
The IC50 of `C#CCN(C)c1nc(NCCCC2CCN(Cc3ccccc3)CC2)c(C#N)cc1C#N` is reported as 1.68 µM (Ellman).
With `CC(C)(C)c1cccc(OP(=O)(Oc2cccc(C(C)(C)C)c2)Oc2cccc(C(C)(C)C)c2)c1` the IC50 was over 20 mg/L (liver microsomes).
With `C=CCn1c2cc(OC(=O)CCCCN3CCN(Cc4cccc(Cl)c4)CC3)ccc2c2ccnc(C)c21` the IC50 was 0.568 µM (Ellman).
For `Cn1ccc(=O)n(C)c1=O`, the IC50 was 0.544 µM (Ellman).
`C=CCn1c2cc(OC(=O)CCCCN3CCN(Cc4ccc(F)cc4)CC3)ccc2c2ccnc(C)c21` gave an IC50 of 0.584 µM (Ellman).
With `O=c1[nH]cc(CO)c(=O)[nH]1` the IC50 was 0.443 µM (Ellman).
`Clc1ccc(Nc2nc3ccccc3c3[nH]c(C4CCCCC4)nc23)cc1Cl` gave an IC50 of 4.91 µM.
The IC50 of `C=CCn1c2cc(OC(=O)CCCCCN3CCN(Cc4ccccc4)CC3)ccc2c2ccnc(C)c21` is reported as 0.464 µM (Ellman).
`O=c1[nH]cc(Br)c(=O)[nH]1` gave an IC50 of 0.292 µM (Ellman).
`CC(C)c1ccc(OP(=O)(Oc2ccc(C(C)C)cc2)Oc2ccc(C(C)C)cc2)cc1` has an IC50 of over 20 mg/L (liver microsomes).
